Test results published in PubChem BioAssay.
The source made the active and inactive calls.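 The calls were made as follows, unless noted: active = duplicate-averaged activation above buffer control mean plus 5 SD of those controls; inactive = the rest.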

System: not listed separately
Assay: thallium flux activation in parental CHO cells, counter-screen for KCNQ1 potentiator project (AID 493006)
Conditions: parental CHO-K1 cells, FluxOR thallium flux, at 10 µM; stronger effect = higher value
Method in brief: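 Test system: parental CHO-K1 cells, FluxOR dye-loaded / Probe or stimulus: potassium plus thallium depolarizing stimulus, 5x stock 12.5 mM K2SO4, Tl2SO4 / Timing: overnight 37 °C plating, 90 min dye, 20 min dark compound / Measured by: kinetic thallium-flux fluorescence / Read-out: max-minus-min fluorescence over baseline, percent of buffer-to-R-L3 span / Benchmarks: buffer and R-L3 controls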
With `Nc1c(C(=O)Nc2ccc(F)cc2)nnn1-c1cccc(C(F)(F)F)c1` the outcome was “inactive”.
With `N=C1S/C(=C\c2ccco2)C(=O)N1c1nccs1` the activation was 138% (active).
With `CCOc1ccc(-c2c(=O)n(O)c3ccccc3[n+]2[O-])cc1` the activation was 224% (active).
In the case of `O=C(Nc1nnc(-c2ccco2)o1)c1cccc(Cl)c1`, the outcome is reported as “inactive”.
In the case of `COc1cccc(C(=O)Nc2nc(-c3ccccc3)c(-c3ccccc3)o2)c1`, the activation is reported as 145% (active).
With `Cc1ccc(C)c(NC(=S)N/N=C2/CCCCc3ccccc32)c1` the activation was 140% (active).
For `Cc1cc(C(=O)N/N=C/c2cccs2)no1`, the outcome was “inactive”.
In the case of `N#Cc1ccccc1NS(=O)(=O)c1cc2c3c(c1)CCC(=O)N3CCC2`, the outcome is reported as “inactive”.
In the case of `Cc1nn(C)c(C(=O)NC(=S)Nc2ccccc2Br)c1Cl`, the activation is reported as 232% (active).
For `CC(C)Cc1c2c([nH]c(=S)c1C#N)CCCC2`, the outcome was “inactive”.
For `Oc1ccc(N=Nc2ccc3c(c2)OCCO3)c2ncccc12`, the activation was 310% (active).
For `Cc1ccc(C(=O)Nc2nc3ccccc3c(=O)s2)cc1`, the activation was 186% (active).
With `CN(Cc1nccs1)C(=O)c1ccc(OC2CCN(Cc3ccccn3)CC2)cc1` the outcome was “inactive”.
With `COc1ccc(C(=O)NC(=S)NNC(=O)c2ccc3ccccc3n2)cc1` the outcome was “inactive”.
With `COc1ccc(-c2nc(=S)c3ccc4ccccc4c3[nH]2)cc1` the activation was 207% (active).
In the case of `Cc1[nH]c(=S)sc1Cc1ccc(F)cc1`, the activation is reported as 286% (active).
In the case of `CC(=O)c1c(C)[nH]c(C(=O)Nc2cccc(C(F)(F)F)c2)c1C`, the outcome is reported as “inactive”.
With `CC1(C)Cc2c(sc3[nH]c(=S)n(Cc4ccccc4)c(=O)c23)CO1` the activation was 191% (active).
In the case of `COc1ccc(-n2c(=S)[nH]c3c(oc4ccccc43)c2=O)cc1`, the outcome is reported as “inactive”.
In the case of `COc1ccc(-c2sc(C(=O)c3ccc(Cl)cc3Cl)cc2CC(=O)O)cc1`, the outcome is reported as “inactive”.
With `CCN(CC)c1ccc(NC(=S)NC(=O)c2ccco2)cc1` the activation was 263% (active).
In the case of `Cc1ccc(-c2csc3nc[nH]c(=S)c23)cc1C`, the activation is reported as 223% (active).
In the case of `CC1Cc2ccccc2N1C(=S)NC(=O)c1ccc(Cl)cc1Cl` (stereo not given), the activation is reported as 214% (active).
With `Nc1c(Cl)cc(C2=NCCn3nc4cc(C(F)(F)F)ccc4c32)cc1Cl` the outcome was “inactive”.
In the case of `Cc1ccc(Cc2cnc(N3C(=N)SC(c4ccccc4)C3=O)s2)cc1` (stereo not given), the outcome is reported as “inactive”.
For `Cc1ccc(NC(=S)N2CCC(N(C)CC3CCCO3)CC2)cc1` (stereo not given), the outcome was “inactive”.
In the case of `Cc1cc(C)cc(-n2ccnc2SCC(=O)Nc2nccs2)c1`, the outcome is reported as “inactive”.
For `CCc1nnc(NC(=O)c2ccc(S(=O)(=O)N(CC)Cc3ccccc3)cc2)o1`, the activation was 254% (active).
With `CCCCn1c(NS(=O)(=O)c2ccc(C)cc2)c(S(=O)(=O)c2ccccc2)c2nc3ccccc3nc21` the outcome was “inactive”.
With `C=CCNC(=S)Nc1sc2c(c1C(=O)OCC)CC(C)(CC)OC2` (stereo not given) the activation was 318% (active).
For `Cc1ccc(OCC(=O)NNC(=S)NC(=O)c2cccs2)c(C)c1`, the activation was 195% (active).
For `CC1CCCCN1C(=S)NC(=O)c1cccs1` (stereo not given), the outcome was “inactive”.
In the case of `COC(=O)[C@@H]1CCCN1C(=O)CCc1nnc(CCC2CCCCC2)o1`, the outcome is reported as “inactive”.
With `CCC(C)NC(=O)c1cc(Cl)c(NC(=O)C2=C(C)OCCS2)cc1OC` (stereo not given) the outcome was “inactive”.
For `CC(C)(C)CC(C)(C)NCC(O)COCCOc1ccc(Br)cc1` (stereo not given), the outcome was “inactive”.
In the case of `COc1ccc(CN(C)C(=O)c2ccc3ccccc3n2)cc1F`, the outcome is reported as “inactive”.
In the case of `CC1CCc2sc3nc(N4CCN(CCO)CC4)n4ncnc4c3c2C1` (stereo not given), the activation is reported as 510% (active).
For `Cc1nn2c(NCc3ccccn3)cc(C(C)C)nc2c1-c1ccccc1`, the outcome was “inactive”.
In the case of `O=C(NC(=S)NC1CCCCC1)c1ccc(F)cc1`, the outcome is reported as “inactive”.
With `Cn1ncc([N+](=O)[O-])c1C(=O)N/N=C/c1ccc(F)cc1` the outcome was “inactive”.

Molecular target: Potassium voltage-gated channel subfamily KQT member 1 (Homo sapiens) (UniProt P51787)
Sequence (P51787 whole entry, looked up): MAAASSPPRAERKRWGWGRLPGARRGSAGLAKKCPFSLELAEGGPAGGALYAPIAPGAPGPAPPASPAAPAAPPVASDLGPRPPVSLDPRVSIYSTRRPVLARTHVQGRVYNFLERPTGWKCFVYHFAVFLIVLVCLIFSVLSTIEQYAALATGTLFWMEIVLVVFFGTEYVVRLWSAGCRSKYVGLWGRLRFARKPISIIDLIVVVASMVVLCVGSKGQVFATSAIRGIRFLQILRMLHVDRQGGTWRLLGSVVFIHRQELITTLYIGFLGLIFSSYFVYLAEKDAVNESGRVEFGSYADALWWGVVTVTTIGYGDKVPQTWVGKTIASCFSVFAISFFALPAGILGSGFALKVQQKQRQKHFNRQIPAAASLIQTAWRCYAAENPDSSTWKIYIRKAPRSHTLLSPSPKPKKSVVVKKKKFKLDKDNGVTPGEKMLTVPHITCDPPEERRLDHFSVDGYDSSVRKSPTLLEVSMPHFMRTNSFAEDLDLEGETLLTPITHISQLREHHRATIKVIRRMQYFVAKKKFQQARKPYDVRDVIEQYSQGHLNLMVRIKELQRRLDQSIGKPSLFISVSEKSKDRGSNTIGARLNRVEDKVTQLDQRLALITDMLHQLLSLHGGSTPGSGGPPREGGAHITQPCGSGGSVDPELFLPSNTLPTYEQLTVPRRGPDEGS
Assay: KCNQ1 potassium channel potentiators, confirmation, FluxOR thallium flux, CHO cells, duplicates (AID 493007;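 active = potentiation averaged over duplicate wells exceeding buffer-only control mean by more than 3 SD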;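 as to outcome: cells depolarized by a potassium plus thallium sulfate stimulus after compound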;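 as to potentiation: 0% = buffer-only wells and 100% = R-L3 activator control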)
Conditions: KCNQ1 cell line, FluxOR thallium flux fluorescence, at 10 µM; stronger effect = higher value, % of reference activator effect, buffer zero
Method in brief: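 Assay system: CHO cells carrying KCNQ1 | Controls: Buffer and R-L3 controls | Schedule: FluxOR dye loading 90 min, compound exposure 20 min, room temperature | Read-out: Baseline-normalized fluorescence change, percent of buffer-to-R-L3 range | Replicates: Each compound tested in duplicate | Technique: Kinetic thallium influx fluorescence with FluxOR dye, 10 s baseline, 110 s post-stimulus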
In the case of `Nc1c(C(=O)Nc2ccc(F)cc2)nnn1-c1cccc(C(F)(F)F)c1`, the outcome is reported as “inactive”.
With `N=C1S/C(=C\c2ccco2)C(=O)N1c1nccs1` the outcome was “inactive”.
With `CCOc1ccc(-c2c(=O)n(O)c3ccccc3[n+]2[O-])cc1` the potentiation was 59.5% (active).
With `O=C(Nc1nnc(-c2ccco2)o1)c1cccc(Cl)c1` the outcome was “inactive”.
With `COc1cccc(C(=O)Nc2nc(-c3ccccc3)c(-c3ccccc3)o2)c1` the potentiation was 31% (active).
In the case of `Cc1ccc(C)c(NC(=S)N/N=C2/CCCCc3ccccc32)c1`, the potentiation is reported as 37% (active).
For `Cc1cc(C(=O)N/N=C/c2cccs2)no1`, the outcome was “inactive”.
With `N#Cc1ccccc1NS(=O)(=O)c1cc2c3c(c1)CCC(=O)N3CCC2` the outcome was “inactive”.
With `Cc1nn(C)c(C(=O)NC(=S)Nc2ccccc2Br)c1Cl` the potentiation was 96% (active).
In the case of `CC(C)Cc1c2c([nH]c(=S)c1C#N)CCCC2`, the outcome is reported as “inactive”.
With `Oc1ccc(N=Nc2ccc3c(c2)OCCO3)c2ncccc12` the potentiation was 116% (active).
For `Cc1ccc(C(=O)Nc2nc3ccccc3c(=O)s2)cc1`, the potentiation was 35.5% (active).
For `CN(Cc1nccs1)C(=O)c1ccc(OC2CCN(Cc3ccccn3)CC2)cc1`, the outcome was “inactive”.
For `COc1ccc(C(=O)NC(=S)NNC(=O)c2ccc3ccccc3n2)cc1`, the potentiation was 26% (active).
For `COc1ccc(-c2nc(=S)c3ccc4ccccc4c3[nH]2)cc1`, the potentiation was 83.5% (active).
With `Cc1[nH]c(=S)sc1Cc1ccc(F)cc1` the potentiation was 101% (active).
With `CC(=O)c1c(C)[nH]c(C(=O)Nc2cccc(C(F)(F)F)c2)c1C` the outcome was “inactive”.
With `CC1(C)Cc2c(sc3[nH]c(=S)n(Cc4ccccc4)c(=O)c23)CO1` the potentiation was 63% (active).
With `COc1ccc(-n2c(=S)[nH]c3c(oc4ccccc43)c2=O)cc1` the outcome was “inactive”.
In the case of `COc1ccc(-c2sc(C(=O)c3ccc(Cl)cc3Cl)cc2CC(=O)O)cc1`, the outcome is reported as “inactive”.
With `CCN(CC)c1ccc(NC(=S)NC(=O)c2ccco2)cc1` the potentiation was 104% (active).
In the case of `Cc1ccc(-c2csc3nc[nH]c(=S)c23)cc1C`, the potentiation is reported as 56.5% (active).
For `CC1Cc2ccccc2N1C(=S)NC(=O)c1ccc(Cl)cc1Cl` (stereo not given), the potentiation was 91.5% (active).
For `Nc1c(Cl)cc(C2=NCCn3nc4cc(C(F)(F)F)ccc4c32)cc1Cl`, the outcome was “inactive”.
In the case of `Cc1ccc(Cc2cnc(N3C(=N)SC(c4ccccc4)C3=O)s2)cc1` (stereo not given), the outcome is reported as “inactive”.
With `Cc1ccc(NC(=S)N2CCC(N(C)CC3CCCO3)CC2)cc1` (stereo not given) the potentiation was 19.5% (active).
With `Cc1cc(C)cc(-n2ccnc2SCC(=O)Nc2nccs2)c1` the outcome was “inactive”.
With `CCc1nnc(NC(=O)c2ccc(S(=O)(=O)N(CC)Cc3ccccc3)cc2)o1` the potentiation was 107% (active).
With `CCCCn1c(NS(=O)(=O)c2ccc(C)cc2)c(S(=O)(=O)c2ccccc2)c2nc3ccccc3nc21` the outcome was “inactive”.
With `C=CCNC(=S)Nc1sc2c(c1C(=O)OCC)CC(C)(CC)OC2` (stereo not given) the potentiation was 49.5% (active).
For `Cc1ccc(OCC(=O)NNC(=S)NC(=O)c2cccs2)c(C)c1`, the potentiation was 76.5% (active).
In the case of `CC1CCCCN1C(=S)NC(=O)c1cccs1` (stereo not given), the outcome is reported as “inactive”.
For `COC(=O)[C@@H]1CCCN1C(=O)CCc1nnc(CCC2CCCCC2)o1`, the outcome was “inactive”.
With `CCC(C)NC(=O)c1cc(Cl)c(NC(=O)C2=C(C)OCCS2)cc1OC` (stereo not given) the outcome was “inactive”.
With `CC(C)(C)CC(C)(C)NCC(O)COCCOc1ccc(Br)cc1` (stereo not given) the outcome was “inactive”.
For `COc1ccc(CN(C)C(=O)c2ccc3ccccc3n2)cc1F`, the outcome was “inactive”.
With `CC1CCc2sc3nc(N4CCN(CCO)CC4)n4ncnc4c3c2C1` (stereo not given) the potentiation was 200% (active).
In the case of `Cc1nn2c(NCc3ccccn3)cc(C(C)C)nc2c1-c1ccccc1`, the outcome is reported as “inactive”.
In the case of `O=C(NC(=S)NC1CCCCC1)c1ccc(F)cc1`, the outcome is reported as “inactive”.
For `Cn1ncc([N+](=O)[O-])c1C(=O)N/N=C/c1ccc(F)cc1`, the outcome was “inactive”.
